Shown are actives, neighbours in structure and some others; about 9.6% of the full set was active somewhere.
BaF3 tox – parental Ba/F3 viability inhibition as JAK2V617F counter-screen; CellTiter-Glo ATP luminescence; inhibition, % at 5.6 µM; actives 1.1% (n = 220,000); AID 1486;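 active = inhibition above a per-campaign cutoff, the mean inhibition of all tested compounds plus 3 SD, cut at about 27% in these data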;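 note: 0% = DMSO wells and 100% = JAK Inhibitor I control wells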
MT stabilizer – stabilizes microtubules in HeLa cells | HeLa tubulin immunostaining HCS, 24 h; share of cells brighter than vehicle mean+2SD | % tubulin-high responders, % at 10 µM | actives 0.83% (n = 200,000);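 active = plate Z-score above 3 for both tubulin-high and condensed-nucleus cell shares, with cell loss under 80%, at 10 µM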;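 note: anti alpha tubulin signal scored within the nucleus-defined area of each cell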
bCat nuc transl – beta-catenin nuclear translocation modulation | HeLa beta-catenin nuclear translocation, immunofluorescence imaging | nuclear translocation activity, % at 5 µM | actives 0.3% (n = 190,000) | AID 1665;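 active = nuclear translocation activity above 50% at 5 µM, with a well cell count of 50 or more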;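 note: per-cell ratio of nuclear to cytoplasmic median beta-catenin stain intensity; plate controls were DMSO negative control for no effect and GSK-3 inhibitor IX positive control for full effect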
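Signal – beta-catenin immunofluorescence imaging with DAPI · Test system – human HeLa cell line · Dosing – 5 µM primary single dose, 0.1% DMSO, 0.02–20 µM confirmation series · Measure – % activation, nuclear-to-cytoplasmic median beta-catenin signal ratio per cell · Incubation – 24 h compound exposure at 37°C, 5% CO2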
APP 5UTR inh – APP translation inhibition; SH-SY5Y APP 5'UTR-luciferase reporter, luminescence; inhibition, % at 2 µM; actives 0.82% (n = 190,000); AID 1285;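 active = inhibition above a set limit, derived from the sample mean plus 3 SD, cut at about 45% in these data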
Ba/F3 V617F tox – loss of viability in JAK2V617F-driven Ba/F3 cells. Ba/F3 EpoR-JAK2V617F viability, ATP luminescence. inhibition, % at 5.6 µM. actives 1.1% (n = 220,000);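 active = inhibition above the campaign mean plus 3 SD over all tested compounds, cut at about 24% in these data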;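 note: cytokine-independent growth of Ba/F3 cells driven by EpoR plus mutant JAK2; 0% = DMSO-treated cells and 100% = JAK inhibitor I control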
Lmaj promast – inhibitors of Leishmania major promastigote growth. Leishmania major promastigotes, resazurin fluorescence viability. inhibition, % at 10 µM. actives 9% (n = 200,000); in the data active = inhibition above about 50%;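 note: promastigotes grown with compound for 44 hours at 28 °C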
The depositor's hits bear a star; · = not tested or not shown.

SMILES | BaF3 tox | MT stabilizer | bCat nuc transl | APP 5UTR inh | Ba/F3 V617F tox | Lmaj promast
CCOc1ccc2nc(C)cc(Nc3ccc(N4CCOCC4)cc3)c2c1 | 17 | 4 | 0 | 1 | 7 | 64*
O=C(Nc1ccccc1)n1cc(-c2ccccn2)c(N2CCOCC2)n1 | 2 | 7 | 8 | -8 | -1 | 7
O=C(O)c1ccc(-n2cccn2)nc1 | 10 | 2 | 0 | -21 | -1 | 3
CN(c1ccc(C(=O)NCC2CCCO2)cc1)S(C)(=O)=O (stereo not drawn) | 3 | 1 | · | -5 | 3 | -1
O=C1CC(c2ccccc2)=Nc2ccccc2N1 | 7 | 3 | · | 0 | 1 | 0
COc1ccc(OC)c(C2C3=C(CCCC3=O)Nc3c2c(=O)n(C)c(=O)n3C)c1 (stereo not drawn) | 4 | 3 | · | -11 | -1 | 1
COc1cccc(OCCOCC(O)CN2CCN(Cc3ccc(Cl)cc3)CC2)c1 (stereo not drawn) | 3 | 2 | 1 | 28 | 0 | 52*
O=C(Nc1cccc(Cl)c1)Nc1nccs1 | 6 | 3 | 0 | -40 | 1 | 6
O=C(CN1CCCc2ccccc21)N/N=C/c1ccccc1 | 2 | 7 | 0 | -37 | -1 | 12
NC12NC(=O)C3(O)C4C5CC(C6C5C3C61)C42 (stereo not drawn) | 2 | 2 | -2 | -40 | -3 | -5
Cc1ccc(NC(=O)COC(=O)c2cccc3c(=O)c(C)c(-c4ccccc4)oc23)cc1 | 9 | 1 | · | -1 | 1 | 66*
COc1ccc(C2CC(=O)C3=C(C2)Nc2ncnn2C3c2ccccc2C)c(OC)c1 (stereo not drawn) | 1 | 5 | 0 | -28 | -4 | 100*
CN1CCN(C(=S)c2cn(CCOc3ccccc3)c3ccccc23)CC1 | 3 | 6 | 1 | -25 | 5 | 24
COc1ccc(Cc2nc3ccccc3[nH]2)cc1OC | -1 | 3 | -1 | 7 | -3 | -2
Cc1ccc(NC(=O)CN2CCN(CCN=CC3=C(O)CC(c4ccccc4)CC3=O)CC2)cc1 (stereo not drawn) | 4 | 2 | 0 | 14 | 0 | -4
CC1=C(C(=O)Nc2ccccc2)C(c2cccnc2)n2nc(-c3cccnc3)nc2N1 (stereo not drawn) | 4 | 8 | -3 | 1 | 1 | 14
CO/N=C(\Cn1ncc(N2CCCC2)c(Br)c1=O)c1ccc(Cl)cc1 | 5 | 2 | -8 | -8 | 2 | 71*
Cc1ccccc1N1C(=O)CC(N(O)c2ccccc2)C1=O (stereo not drawn) | 1 | 2 | · | -48 | -3 | -8
O=C(CN1CCN(Cc2ccc3c(c2)OCO3)CC1)N1CCc2[nH]c3ccccc3c2C1 | 6 | 3 | -2 | 1 | 1 | 82*
Nc1nc2ncc(C(=O)c3cc(F)ccc3O)cc2s1 | -1 | · | 0 | · | 1 | ·
Cc1ccc(S(=O)(=O)N(CC(=O)Nc2cccc(N(C)S(C)(=O)=O)c2)c2ccc(Cl)c(Cl)c2)cc1 | 4 | 5 | -1 | 7 | 5 | 67*
Cc1ccc2[nH]c3c(N4CCN(Cc5ccc6c(c5)OCO6)CC4)ncnc3c2c1 | 1 | 5 | 2 | -18 | -3 | 62*
CC(=O)NNC(=S)NC(=O)c1ccc(C)cc1 | 6 | 5 | -2 | 7 | 0 | 10
CC1CC(OCC(O)CN2CCN(Cc3ccccc3)CC2)CC(C)(C)C1 (stereo not drawn) | 4 | 2 | -3 | 1 | 4 | 93*
COCCCNC(=S)NNC(=O)C1CC1c1ccc(C(C)(C)C)cc1 (stereo not drawn) | 38* | 2 | -2 | -17 | 7 | 6
SMILES | BaF3 tox | MT stabilizer | bCat nuc transl | APP 5UTR inh | Ba/F3 V617F tox | Lmaj promast
Cc1cc(Cl)cc(C)c1OCCCCN1CCOCC1 | 6 | 3 | 0 | 20 | 2 | 100*
COc1ccc(NC(=S)N(CCCN2CCCC2)Cc2ccco2)cc1 | 3 | 2 | 0 | -29 | -1 | 14
C=CCc1cc(C=O)cc(OCC)c1OCc1ccc(Cl)cc1 | 4 | 3 | 1 | 8 | -1 | 86*
COc1ccc(C(=O)NCC2CCCO2)cc1S(=O)(=O)N1CCCc2ccccc21 (stereo not drawn) | 10 | 3 | -2 | -10 | 4 | 3
C=CCNC(=O)CC(=O)N/N=C/c1cccs1 | 4 | 4 | 0 | -37 | 3 | -5
COc1ccc(-c2nc3c4ccccc4[nH]c(=O)n3n2)cc1 | 4 | 1 | 1 | -14 | 1 | 37
COCCCNCCOc1ccc(C(C)(C)c2ccccc2)cc1 | 10 | 3 | 0 | -30 | 1 | 100*
CC(C)N(C)C1CCN(C(=O)Nc2ccc(Cl)c(Cl)c2)CC1 | 10 | 5 | 1 | 1 | -3 | 60*
COc1ccc(C2CC(=O)c3c(ccc4ccccc34)N2)cc1OC (stereo not drawn) | 3 | 4 | -3 | -31 | 2 | 100*
O=S(=O)(c1ccc(N2CCC(c3ccc(Cl)cc3)=N2)cc1)N(CCO)CCO | 7 | 2 | -2 | -6 | -1 | -5
CC(=O)/C(N=Nc1cc2c(c([N+](=O)[O-])c1C)C(C)(C)CC2(C)C)=C(\C)O | 3 | · | 0 | · | -3 | ·
CN1CC(C(=O)O)Cc2c1ccc1ccccc21 (stereo not drawn) | 1 | · | -2 | · | -1 | ·
CC(C)(C)CC(=O)Nc1nnc(C(F)(F)F)s1 | -1 | 2 | -2 | -8 | -2 | 8
CC(C)(C)SCCNC(=O)/C=C/c1ccccc1 | 45* | · | 1 | · | 0 | ·
C/C=C\C(=O)Nc1cccc(C2=NOC3(C2)C[C@H](C(N)=O)N(C(=O)Cc2ccc([N+](=O)[O-])cc2)C3)c1 (stereo partly drawn) | · | · | -2 | · | · | ·
O=C(CN1CCN(c2ccccn2)CC1)N(c1ccccc1)c1ccc2ccccc2c1 | 6 | 4 | -4 | 7 | 6 | 97*
O=C(NNC(=O)C1CC2CCC1C2)c1sc2ccccc2c1Cl (stereo not drawn) | 11 | 2 | 2 | -43 | 4 | 3
CC(NCC(O)COC1CCC(C(C)(C)C)CC1)c1ccccc1 (stereo not drawn) | 6 | 4 | · | 0 | 4 | 100*
Cc1ccc(Nc2nc(Cl)nc(N(C)C#N)n2)cc1 | 1 | 3 | · | -10 | 2 | 97*
CCOC(=O)c1c(NC(=O)CCl)sc(CN(C)C)c1-c1ccccc1 | 7 | 3 | 1 | -17 | 2 | 91*
Cc1ccc(C(=O)N2CCN(Cc3ccc4c(c3)OCO4)CC2)cc1S(=O)(=O)N1CCOCC1 | -2 | · | 0 | · | -5 | ·
Cc1ccc(NC(=S)N2CCn3cccc3C2c2cccnc2)cc1 (stereo not drawn) | 2 | 5 | -3 | 9 | -4 | 81*
Cc1nc2ccc(NC(=O)c3ccc(Cl)c(S(=O)(=O)N(C)c4ccccc4)c3)cc2s1 | 0 | 3 | -3 | -6 | 0 | 100*
Cc1ccc2[nH]c(=O)c(CN(CCCN(C)C)C(=S)NCCc3ccccc3)cc2c1 | 8 | 2 | -1 | -1 | 1 | 76*

Screens as filed in PubChem.
